According to ChEMBL document CHEMBL4622986, “Synthesis and Anti-HCV Activity of Sugar-Modified Guanosine Analogues: Discovery of AL-611 as an HCV NS5B Polymerase Inhibitor for the Treatment of Chronic Hepatitis C” (J Med Chem, 2020):

Key:
[1] = Prodrug activation in human hepatocytes assessed as [[(2S,3S,4R,5R)-5-(2-amino-6-oxo-1H-purin-9-yl)-2,4-difluoro-3-hydroxy-4-methyl-tetrahydrofuran-2-yl]methoxy-hydroxy-phosphoryl]phosphono hydrogen phosphate metabolite formation at 0.5 to 50 uM incubated for 24 hrs by LC-MS/MS analysis; format: ADME, cell-based, Hepatocyte
Procedure, shortened: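 Primary human hepatocytes from three donors, acclimated overnight at 37 °C, 5% CO2, incubated 24 h across a range of extracellular compound concentrations. Cells washed with cold saline and lysed in 70/30 methanol/water. Intracellular NTP measured by negative-ion LC-MS/MS against standards spiked into untreated hepatocyte lysate; mean ± standard deviation reported.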

[2] = tested on: Hepatitis C virus; experiment: Antiviral activity against HCV con1 subgenomic replicon infected in human HuH7 cells assessed as reduction in viral RNA level by qRT-PCR analysis; format: functional, organism-based, Hepacivirus hominis; conditions: isolate Con1, Huh-7
Procedure, shortened: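 Huh-7 cells carrying a subgenomic Con1 HCV replicon (neomycin phosphotransferase, kept under 0.25 mg/ml G418) were exposed to serially diluted compound in DMEM with 2% FBS and 0.5% DMSO, without G418, at 37 °C. Total RNA was extracted and HCV RNA copies were measured by multiplex QRT-PCR (Taqman). EC50 was obtained by 4-parameter curve fit.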

[3] = Cytotoxicity against human HuH7 cells infected with HCV con1 subgenomic replicon assessed as reduction in cell viability measured after 3 days by CellTiter-blue cell viability assay; format: cell-based, Huh-7
Procedure, shortened: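 Run in the replicon-bearing Huh-7 cells under the same settings as the antiviral read (DMEM, 2% FBS, 0.5% DMSO, no G418, 37 °C). After 3 days of treatment, viability was read with CellTiter-Blue and CC50 was derived by curve fitting.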

[4] = Prodrug activation in human hepatocytes assessed as time at which [[(2S,3S,4R,5R)-5-(2-amino-6-oxo-1H-purin-9-yl)-2,4-difluoro-3-hydroxy-4-methyl-tetrahydrofuran-2-yl]methoxy-hydroxy-phosphoryl]phosphono hydrogen phosphate metabolite formation reached steady state at 10 uM incubated for 2 to 72 hrs by LC-MS/MS analysis; format: ADME, cell-based, Hepatocyte
Procedure, shortened: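 Primary human hepatocytes acclimated overnight at 37 °C, 5% CO2, then continuously incubated with 10 μM compound and sampled over 2-72 h. Cells washed with cold saline and lysed in 70/30 methanol/water. Intracellular NTP quantified by negative-ion LC-MS/MS against standards spiked into untreated hepatocyte lysate.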

[5] = Cytotoxicity against human HepG2 cells incubated for 8 days by cellTiter-Glo assay; format: cell-based
Procedure, shortened: (§1)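 Cells (1×10^5/well) on collagen I-coated wells, first kept 8 days in recommended medium without drug, then exposed to compound for 8 days with refeeding every other day. Viability read by CellTiter-Glo luminescence; CC50 derived by curve fitting.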

[6] = Prodrug activation in human hepatocytes assessed as [[(2S,3S,4R,5R)-5-(2-amino-6-oxo-1H-purin-9-yl)-2,4-difluoro-3-hydroxy-4-methyl-tetrahydrofuran-2-yl]methoxy-hydroxy-phosphoryl]phosphono hydrogen phosphate metabolite formation per million cells at 50 uM incubated for 24 hrs by LC-MS/MS analysis; format: ADME, cell-based, Hepatocyte
Procedure, shortened: (§2)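 Primary human hepatocytes (1.5-2 million cells/well) acclimated overnight at 37 °C, 5% CO2, then incubated 24 h with 50 μM extracellular compound. Cells washed with cold 0.9% NaCl and lysed in 70/30 methanol/water. Extract dried and reconstituted, then analysed by LC-MS/MS with an internal standard; reported as pmol per million cells.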

[7] = Cytotoxicity against human MT4 cells incubated for 8 days by cellTiter-Glo assay; format: cell-based; procedure, shortened: as §1
[8] = Prodrug activation in human hepatocytes assessed as nucleoside monophosphate metabolite formation per million cells incubated for 24 hrs; format: ADME, cell-based, Hepatocyte; procedure, shortened: as §2
[9] = Prodrug activation in Beagle dog assessed as [[(2S,3S,4R,5R)-5-(2-amino-6-oxo-1H-purin-9-yl)-2,4-difluoro-3-hydroxy-4-methyl-tetrahydrofuran-2-yl]methoxy-hydroxy-phosphoryl]phosphono hydrogen phosphate metabolite formation in liver at 9.69 mg/kg, po measured at 4 hrs post dose by LC-MS/MS analysis; format: ADME, organism-based, Canis lupus familiaris; conditions: in vivo
Procedure, shortened: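 Male non-naïve beagle dogs (n=2 per time point), fasted overnight, single oral dose of 9.69 mg/kg (5 mg/kg parent nucleoside equivalent) as a solution in 40% PEG400 in water. Animals anesthetized with pentobarbital before liver collection. Liver NTP measured by negative-ion LC-MS/MS against standards spiked into blank liver homogenate.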

[10] = Selectivity index, ratio of CC50 for human HuH7 cells infected with HCV con1 subgenomic replicon to EC50 for HCV con1 subgenomic replicon; format: toxicity; conditions: read-out: Ratio CC50/EC50
Procedure, shortened: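 Ratio of CC50 (CellTiter-Blue viability after 3 days) to EC50 (HCV RNA by QRT-PCR). Both were measured in Huh-7 Con1 subgenomic replicon cells in DMEM with 2% FBS and 0.5% DMSO at 37 °C.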

[11] = Cytotoxicity against human HeLa cells incubated for 8 days by cellTiter-Glo assay; format: cell-based; procedure, shortened: as §1
[12] = Prodrug activation in human hepatocytes assessed as [[(2S,3S,4R,5R)-5-(2-amino-6-oxo-1H-purin-9-yl)-2,4-difluoro-3-hydroxy-4-methyl-tetrahydrofuran-2-yl]methoxy-hydroxy-phosphoryl]phosphono hydrogen phosphate metabolite formation after 24 to 48 hrs by LC-MS/MS analysis; format: ADME, cell-based, Hepatocyte
[13] = Cytotoxicity against human U937 cells incubated for 8 days by cellTiter-Glo assay; format: cell-based, U-937; procedure, shortened: as §1
[14] = Cytotoxicity against human HuH7 cells incubated for 8 days by cellTiter-Glo assay; format: cell-based, Huh-7; procedure, shortened: as §1
[15] = Prodrug activation in human hepatocytes assessed as half life of [[(2S,3S,4R,5R)-5-(2-amino-6-oxo-1H-purin-9-yl)-2,4-difluoro-3-hydroxy-4-methyl-tetrahydrofuran-2-yl]methoxy-hydroxy-phosphoryl]phosphono hydrogen phosphate metabolite at 50 uM incubated for 24 hrs followed by medium replacement measured after 6 hrs by LC-MS/MS analysis; format: ADME, cell-based, Hepatocyte
Procedure, shortened: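 Primary human hepatocytes acclimated overnight at 37 °C, 5% CO2, then given 50 μM compound for 24 h. Medium replaced with blank medium and cells sampled at 0, 3, 6, 10, 24 and 48 h. Cells washed with cold saline and lysed in 70/30 methanol/water; NTP measured by LC-MS/MS. Half-life obtained by first-order fit of the terminal phase (n = 3).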

[16] = Cytotoxicity against human A549 cells incubated for 8 days by cellTiter-Glo assay; format: cell-based; procedure, shortened: as §1

CCOc1nc(N)nc2c1ncn2[C@@H]1O[C@](F)(COP(=O)(N[C@@H](C)C(=O)OC(C)C)Oc2ccccc2)[C@@H](O)[C@@]1(C)F (stereo partly specified)
Drug metabolism [1]: Metabolite_Detected | EC50 [2]: 14 nM | CC50 at 72 h [3]: > 100 µM | Time [4]: 2 to 16 h | CC50 at 192 h [5]: > 100 µM | Drug metabolism [6]: 271 pmol | CC50 at 192 h [7]: 92 µM | Drug metabolism [8]: 89 pmol | Drug metabolism [9]: 11.2 µM | selectivity ratio [10]: > 7000 | CC50 at 192 h [11]: > 100 µM | Drug metabolism [12]: Metabolite_Notdetected | CC50 at 192 h [13]: 10 µM | CC50 at 192 h [14]: > 100 µM | t1/2 [15]: 11.2 h | CC50 at 192 h [16]: > 100 µM
